High-throughput results from PubChem BioAssay.
EBV gp42 inh: inhibitors of Epstein-Barr virus glycoprotein 42. Q1HVG2. Fluorescence polarization binding assay, mP read-out. inhibition, % (tested at 21.74 µM). 0.42% of 220,000 active; in the data active = inhibition above about 50%
Bcl-xL primary: Bcl-xL (human) inhibition; Q07817; GST-Bcl-xL / FITC-Bim BH3 peptide fluorescence polarization; inhibition, % at 10.9 µM; 0.7% of 320,000 active; AID 2129;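 active = inhibition above the mean of all tested compounds plus 3 SD, cutoff set per campaign, cut at about 30% in these data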;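 also: inhibitors lower millipolarization by displacing the labeled peptide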
VIM-2 inhibitor: blocks Pseudomonas aeruginosa VIM-2 metallo-beta-lactamase | inhibition, % at 5.6 µM | AID 1527 | purified VIM-2, nitrocefin hydrolysis, epi-absorbance fluorescence | 0.89% of 290,000 active;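 active = inhibition above the mean of all tested compounds plus 3 SD, cutoff set per screening run, cut at about 7.5% in these data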;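 also: red hydrolysis product quenches plate fluorescence so inhibitors raise well fluorescence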
GLD-1 TGE inh: GLD-1-TGE RNA interaction inhibition (C. elegans); purified GLD-1 + fluorescein TGE RNA, fluorescence polarization; 0.44% of 320,000 active; AID 2280; inhibition, % at 5.96 µM;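 active = percent inhibition above a per-plate cutoff, the plate mean of test compounds plus 3 SD, cut at about 30% in these data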
Target sequence (Q17339 whole entry, looked up): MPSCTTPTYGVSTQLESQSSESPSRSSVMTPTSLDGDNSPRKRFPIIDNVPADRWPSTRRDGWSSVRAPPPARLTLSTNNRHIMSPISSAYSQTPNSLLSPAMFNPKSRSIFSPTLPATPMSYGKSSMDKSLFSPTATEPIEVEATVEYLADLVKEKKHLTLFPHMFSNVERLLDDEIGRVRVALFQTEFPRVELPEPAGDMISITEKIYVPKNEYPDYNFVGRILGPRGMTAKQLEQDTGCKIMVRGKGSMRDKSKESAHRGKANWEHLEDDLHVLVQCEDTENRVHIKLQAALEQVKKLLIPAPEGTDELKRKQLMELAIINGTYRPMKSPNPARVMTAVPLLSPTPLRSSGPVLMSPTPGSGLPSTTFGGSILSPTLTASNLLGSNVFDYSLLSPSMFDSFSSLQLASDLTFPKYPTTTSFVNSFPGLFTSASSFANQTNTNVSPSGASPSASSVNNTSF
MEX-5 binding: C. elegans MEX-5 TCR-2 RNA binding activity | AID 1832 | MEX-5/FITC-TCR2 RNA binding, fluorescence polarization; stronger effect = lower value | activity score (negative = inhibition of binding), % at 10 µM | 0.38% of 300,000 active;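 active = inhibition past about -25% in most replicates, and total fluorescence under double the plate's negative control median, limit read from the data; inconclusive = replicates evenly split on the limit, or fluorescence at least double controls; inactive = too little inhibition in most replicates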
IMP-1 inhibitor: inhibitors of Pseudomonas aeruginosa IMP-1 metallo-beta-lactamase; purified IMP-1, nitrocefin hydrolysis, epi-absorbance fluorescence; inhibition, % at 5.6 µM; 0.45% of 290,000 active;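 active = inhibition above the mean plus 3 SD of all compounds in the same screening run, cut at about 4.5% in these data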
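Assay system: purified IMP-1; Quantity: IMP-1 0.2 nM before substrate addition; Medium: HEPES buffer pH 7.1 with ZnSO4 and Brij 35; Incubation: 15 min enzyme–compound preincubation, then 25 min nitrocefin reaction, 25 °C; Signal: fluorescence quenching readout, ex 480/em 530 nm; Controls: DMSO with and without IMP-1; Repeats: singlicate testing.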
Each line names hits and unclear results; the compound was inactive in the other large screens. Hits are enriched below; roughly 2.2% of the tested compounds scored in any of these assays.

COc1ccc(OC)c(NC(=O)COC(=O)CN2C(=O)NC3(CCCC3)C2=O)c1	none (no result: EBV gp42 inh, VIM-2 inhibitor, MEX-5 binding, IMP-1 inhibitor)
CCOCCCNC(=O)c1cn(CC)c2ccc(S(=O)(=O)N3CCC(C)CC3)cc2c1=O	Bcl-xL primary 37 (no result: EBV gp42 inh)
COC(=O)CNc1c(-c2ccccn2)nc2ccc(Br)cn12	Bcl-xL primary 47, GLD-1 TGE inh 50 (no result: MEX-5 binding)
C/C(O)=C\c1nc2ccccc2oc1=O	none
Cc1cccc(N(CC(=O)NC2CCCC2)C(=O)c2csnn2)c1C	none (no result: EBV gp42 inh)
Cc1cccc(N2CCN(S(=O)(=O)c3c(C)[nH]c(C)c3C(=O)N3CCCC3)CC2)c1C	GLD-1 TGE inh 31 (no result: EBV gp42 inh)
Cc1ccc(OCc2cccc(S(=O)(=O)N(C)C)c2)c([N+](=O)[O-])n1	none (no result: EBV gp42 inh)
CCN(CC)c1ccc(/C=C/c2cc(-c3ccccc3)c3ccccc3n2)cc1	EBV gp42 inh 68, Bcl-xL primary 30
COc1ccccc1NC(=O)c1ccc2c(c1)N(CC#N)C(=O)C(C)(C)O2	none (no result: EBV gp42 inh)
Cc1cccc(N2CCN(S(=O)(=O)c3c(C)[nH]c(C)c3C(=O)N3CCCCC3)CC2)c1C	none (no result: EBV gp42 inh)
Cn1c2ccc(F)cc2c2nnc(SCCN3CCCCC3)nc21	VIM-2 inhibitor 12 (no result: EBV gp42 inh, Bcl-xL primary, GLD-1 TGE inh)
O=C(C1=C(O)C(=O)N(c2nccs2)C1c1ccccc1)c1cc2ccccc2o1 (stereo not drawn)	EBV gp42 inh 157, Bcl-xL primary 185, GLD-1 TGE inh 174
CC1(C)CC(NC(=O)c2ccc(Cl)c(Cl)c2)CC(C)(C)N1	none (no result: EBV gp42 inh)
COc1ccc(Nc2nc(=O)c3cc([N+](=O)[O-])ccc3s2)cc1	EBV gp42 inh 60.5 (no result: Bcl-xL primary, GLD-1 TGE inh)
CCOc1ccccc1Oc1c(C)oc2c(CN3CCN(CCO)CC3)c(O)ccc2c1=O	none (no result: EBV gp42 inh)
O=C(NC1CCSc2ccccc21)c1cc([N+](=O)[O-])ccc1N1CCOCC1 (stereo not drawn)	none (no result: EBV gp42 inh, VIM-2 inhibitor, IMP-1 inhibitor)
Cc1nc2ccccn2c1-c1csc(Nc2cccc(O)c2)n1	VIM-2 inhibitor 11 (no result: Bcl-xL primary, GLD-1 TGE inh)
CN1CCc2c(sc3c2C(=O)NC(/C=C\c2ccccc2)N3)C1 (stereo not drawn)	none
Cc1ccc(S(=O)(=O)c2cnc(-c3ccccc3)nc2N2CCN(C)CC2)cc1	none
Cc1cc(S(=O)(=O)N2CCN(CC(=O)NCCc3cccs3)CC2)ccc1Br	none (no result: EBV gp42 inh, VIM-2 inhibitor, MEX-5 binding, IMP-1 inhibitor)
O=C(Nc1c(-c2ccccc2)nc2ccccn12)c1ccccc1F	none (no result: EBV gp42 inh)
CCOc1ccc(NC(=O)c2ccc3[nH]c(=O)c(=O)[nH]c3c2)cc1	none (no result: EBV gp42 inh)
Oc1ccc(C=Nc2ccc3ncccc3c2)c(O)c1	none
CN1CCN(c2ccc(NC(=O)c3cc([N+](=O)[O-])ccc3N3CCOCC3)cc2)CC1	VIM-2 inhibitor 12 (no result: EBV gp42 inh)
CCOC(=O)c1cc2occc2n1Cc1ccc(F)cc1	IMP-1 inhibitor 24
CCN(C(=O)CN1CCC(C(=O)OC)CC1)c1c(N)n(Cc2ccccc2)c(=O)[nH]c1=O	none (no result: EBV gp42 inh, Bcl-xL primary, VIM-2 inhibitor, MEX-5 binding, IMP-1 inhibitor)
CC1=C(C#N)c2nc(N)c(C#N)c(C)c2/C1=C\c1ccc(-c2ccccc2C(=O)O)o1	MEX-5 binding -52.3 (no result: Bcl-xL primary, GLD-1 TGE inh)
CCc1ccc(C(=O)NNC(=O)c2ccc(=O)n(C)n2)cc1	MEX-5 binding -30 (no result: EBV gp42 inh)
COc1ccc(/C=C2\CCCC(C(=O)C(F)(F)F)=C2O)cc1OC	MEX-5 binding -34.2
COC(=O)/C(C(C)=O)=C(/C=C/C=C/N(C)C)N(C)C	none
Cn1c(=O)c2[nH]c(N/N=C(/C#N)C(N)=O)nc2n(C)c1=O	MEX-5 binding -27.4
COc1ccc(OC)c2nc3c(cc12)CCC3	Bcl-xL primary 52, GLD-1 TGE inh 32 (no result: EBV gp42 inh)
c1cn2cc(CSC3CCCCC3)nc2s1	VIM-2 inhibitor 9.1
Cc1ccc(OCCSc2nc3ccccc3n2CCC(=O)O)cc1	none (no result: EBV gp42 inh)
COc1cccc2c1cc1c(=O)n(CC(=O)NC3CCCCC3)nc(C)n12	none (no result: EBV gp42 inh)
O=C(CSc1ccc(Br)cc1)NC1CCS(=O)(=O)C1 (stereo not drawn)	none (no result: EBV gp42 inh, VIM-2 inhibitor, IMP-1 inhibitor)
O=C1C2CC=C(Cl)CC2C(=O)N1CC1Cc2ccccc2CO1 (stereo not drawn)	MEX-5 binding -26
Cc1cc(=O)oc2c(C)c(OCC(=O)N3CCC(C(=O)O)CC3)ccc12	none (no result: EBV gp42 inh)
